Rows were chosen to be rich in hits. Some 8.9% of all compounds tested hit in one or more screens of this group.
Lmaj promast: Leishmania major promastigote growth inhibition. inhibition, % at 10 µM. Leishmania major promastigotes, resazurin fluorescence viability. AID 1063. actives 9% (n = 200,000); in the data active means inhibition above about 50%;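 further: promastigotes grown with compound for 44 hours at 28 °C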
HSV replic up: increases HSV replication in cells; HSV replication augmentation in cells, fold increase; maximum fold increase; actives 0.005% (n = 220,000); in the data active means maximum fold increase above about 1.5; tested in PC3 cells
Dynein cargo inh: blocks dynein driven cargo transport along microtubules; actives 0.47% (n = 220,000); 3617.4 mouse cells, GR-EGFP nuclear translocation imaging; test concentration mostly 20 µM; stimulated with dexamethasone, 1 µM; stronger effect = lower value; z-score, hits read low;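 active means plate z-score of nuclear minus cytoplasmic receptor signal below a set negative limit, without overly bright fluorescence or cell loss, cut at about -3.5 in these data, passing the limit was not always enough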;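 further: z-score of nuclear minus cytoplasmic ring GR-EGFP intensity difference per well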
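Medium: Induction medium lacking tetracycline, stripped serum | Probe or stimulus: 1.0 µM final dexamethasone stimulus | Schedule: 48 h induction, then 1 h compound, then 30 min agonist, 37 °C | Signal: Automated 10x imaging of fixed Hoechst-stained cells | Evaluation: Per-cell GR-EGFP intensity, nucleus versus surrounding cytoplasmic ring, well-averaged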
MT stabilize HCS: microtubule stabilization, imaging screen; % tubulin-high responders, % at 10 µM; AID 2205; actives 0.83% (n = 200,000); HeLa tubulin immunostaining HCS, 24 h; share of cells brighter than vehicle mean+2SD;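 active means plate Z-score above 3 for both tubulin-high and condensed-nucleus cell shares, with cell loss under 80%, at 10 µM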;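 further: anti alpha tubulin signal scored within the nucleus-defined area of each cell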
bCat nuc transl: modulators of beta-catenin nuclear translocation | HeLa beta-catenin nuclear translocation, immunofluorescence imaging | nuclear translocation activity, % at 5 µM | actives 0.3% (n = 190,000) | AID 1665;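 active means nuclear translocation activity above 50% at 5 µM, with a well cell count of 50 or more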;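 further: per-cell ratio of nuclear to cytoplasmic median beta-catenin stain intensity; plate controls were DMSO negative control for no effect and GSK-3 inhibitor IX positive control for full effect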
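assay system = human HeLa cells, endogenous beta-catenin | times = compound treatment 24 h, 37°C, 5% CO2 | detection = Anti-beta-catenin immunofluorescence on PFA-fixed, Triton-permeabilized cells, DAPI nuclei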
The depositor's hits bear a star; i = inactive; nt = no result shown.

SMILES | Lmaj promast | HSV replic up | Dynein cargo inh | MT stabilize HCS | bCat nuc transl
CC(C)C(=O)NNC(=O)CSc1nnnn1C(C)C | -9.6 | i | -0.0134 | 2.3 | 0.2
COc1ccccc1S(=O)(=O)Cc1ccc(C(=O)N2CCN(c3cccc(Cl)c3)CC2)o1 | 1.1 | i | -0.468 | 47.6* | 43.5
CCOC(=O)c1cnc2ccc(OCC)cc2c1NCc1ccccc1 | 98.0* | i | -0.515 | 2.0 | 0.7
CCCNC(=O)COC(=O)c1cc(SC)ccc1Cl | 1.5 | i | -0.308 | 2.0 | -2.6
Cc1ccc2cc3cc(C(=O)NCCCN4CCCCCC4)oc3nc2c1 | 96.6* | nt | 0.424 | 5.1 | -1.2
NC(=O)/C(=C/c1ccco1)NC(=O)c1ccc(Br)o1 | -2.7 | i | 0.145 | 1.5 | nt
CCOC(=O)c1ccc(N2NC(=O)/C(=C/c3ccc(OC(=O)c4ccco4)c(OC)c3)C2=O)cc1 | 60.7* | i | -1.12 | 1.3 | -2.6
CCOC(=O)c1ccc(NCn2c(=O)oc3ccccc32)cc1 | 0.7 | i | -1.46 | 2.3 | -3.9
C#CCOc1ccc(C2C3=C(COC3=O)Nc3cc4c(cc32)OCO4)cc1OC (centres undefined) | 16.8 | i | 0.573 | 1.6 | 61.0*
OC(CNCCc1ccccc1)COc1ccc(OCC(O)CNCCc2ccccc2)cc1 (centres undefined) | nt | i | 5.19 | nt | 14.4
O=C(COC(=O)CCc1nc2ccccc2n1-c1ccccc1)Nc1ccc(N2CCCCC2)cc1 | -2.8 | i | 0.463 | 5.4 | -0.5
O=C(NC12CC3CC(CC(C3)C1)C2)c1ccccc1O | 50.2* | i | 0.343 | 2.7 | -0.6
FC(F)(F)c1cccc(N2CCN(Cc3ccoc3)CC2)c1 | 92.8* | i | -0.186 | 2.1 | nt
CCC1=C2CC[C@H]3C(=O)NC(=O)[C@H]3[C@H]2[C@@]2(Cc3ccccc3)C(=NCC(=O)OC)OC(=O)N2C1=O | nt | i | 0.158 | nt | -0.8
C=CCSC1=C(C#N)C(c2ccccc2Cl)C(C(=O)c2cccs2)C(O)(C(F)(F)F)N1 (centres undefined) | 88.2* | i | -0.263 | 4.5 | 4.5
Cc1cc(C)c(S(=O)(=O)/N=C2/C=C(SCC(=O)O)C(=O)c3ccccc32)cc1C | 99.9* | i | -0.585 | 1.8 | -1.6
CN1CCc2c(C#N)c(N3CCCCC3)nc(NCc3ccccc3)c2C1 | 78.4* | i | -0.181 | 4.0 | 0.5
Cc1cc(C)c2cc(C#N)c(NCCOC(=O)c3ccccc3C)nc2c1 | -3.7 | i | -0.406 | 1.0 | 0.0
Cn1cnnc1SCC(=O)Nc1ccccc1C(=O)NC1CC1 | -2.1 | i | -2.31 | 1.1 | -0.1
Cc1cccc(C)c1NC(=S)N(Cc1ccccc1)Cc1cccs1 | 58.0* | i | -0.377 | 1.7 | -0.6
CCc1nnc(NC(=O)CCC(=O)NCCc2ccc(OC)c(OC)c2)s1 | 60.8* | i | -0.874 | 1.7 | -1.2
Cc1cc(NC(=O)CSc2nncn2-c2ccccc2)no1 | 6.8 | i | 1.79 | 2.9 | 0.7
CC(=O)c1ccc(Oc2cc(-c3ccccc3)nc(-c3ccccc3)n2)cc1 | 37.9 | i | 1.53 | 1.8 | -1.3
COc1ccc(Cc2nnc(NC(=O)CSc3ccccc3)s2)cc1OC | 51.3* | i | -0.876 | 0.8 | 1.0
Cc1ccc(-c2cc(C(F)F)n3ncc(C(=O)Nc4c(C)nn(Cc5ccccc5Cl)c4C)c3n2)cc1 | 57.4* | i | 0.00873 | 2.1 | nt
SMILES | Lmaj promast | HSV replic up | Dynein cargo inh | MT stabilize HCS | bCat nuc transl
COc1ccc(/C=C/c2c([N+](=O)[O-])c(=O)n(C)c(=O)n2C)cc1 | 36.2 | i | -1.11 | 3.8 | 0.6
O=C(Nc1ccc2nc(-c3cccnc3)[nH]c2c1)C12CC3CC(CC(C3)C1)C2 | 77.4* | i | -0.275 | 2.5 | nt
COCCN1CCN(Cc2cn(C)nc2-c2ccc(Oc3ccccc3)cc2)CC1 | nt | i | -0.0793 | nt | 0.2
COc1ccc(C2c3ccc(O)cc3Oc3ncn(CCN4CCOCC4)c(=N)c32)cc1 (centres undefined) | nt | i | -0.247 | nt | -0.9
Cn1c(C(=O)N2CCN(C3CCCCC3)CC2)cc2c(=O)n(C)c3ccccc3c21 | -5.7 | i | 0.0326 | 4.7 | nt
COc1ccc(Br)cc1C(=O)Nc1ccc(Cc2ccncc2)cc1 | 81.4* | i | -0.534 | 3.0 | 1.1
Cc1ccc(NC(=O)c2ccc([N+](=O)[O-])o2)cc1S(=O)(=O)N1CCOCC1 | 99.3* | i | -1.78 | 18.3 | 11.2

Compound activity (PubChem BioAssay)
